Test results reported in ChEMBL document CHEMBL4406852, “Combating fluconazole-resistant fungi with novel β-azole-phenylacetone derivatives” (Eur J Med Chem, 2019).
≈ marks a conversion by molar mass, not a printed value.

Legend:
[1] = tested on: Candida albicans; assay: Antifungal activity against fluconazole-resistant Candida albicans 17 assessed as reduction in fungal growth incubated for 24 hrs by serial dilution method; format: functional; conditions: Candida albicans, 17, 24 h
Outline: (§1)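 Fluconazole-resistant C. albicans clinical isolates (17# and CaR from AIDS patients; 632, 901, 904 from clinic) tested by CLSI broth dilution MIC in RPMI 1640 buffered to pH 7.0 with MOPS. Compounds dissolved in DMSO, serially diluted to final 0.03–16 or 0.125–64 μg/mL; inoculum 1–5 × 10^3 CFU/mL; 35 °C, 24 h. MIC = lowest concentration inhibiting visible growth; fluconazole and itraconazole as controls.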

[2] = tested on: Candida albicans; assay: Antifungal activity against Candida albicans GIM 2.194 assessed as reduction in fungal growth incubated for 24 hrs by serial dilution method; format: functional; conditions: GIM 2.194, 24 h
Outline: (§2)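 MIC by CLSI broth microdilution in RPMI 1640 buffered to pH 7.0 with MOPS. Compounds dissolved in DMSO and serially diluted to final 0.03–16 or 0.125–64 µg/mL. Inoculum 1–5 × 10^3 CFU/mL. Incubation 35 °C, 24 h. Drug-free growth and fungus-free blank controls. MIC is the lowest concentration preventing visible growth.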

[3] = Cytotoxicity against human A549 cells assessed as cell survival at 10 uM/l incubated for 24 hrs by MTT assay relative to control; format: cell-based; conditions: read-out: Activity
Outline: (§3)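 A549 cells were seeded at 3000 per well in RPMI 1640 and held 16 h at 37 °C, 5% CO2. Medium was then replaced with medium holding DMSO-dissolved compound at final 0.08, 0.4, 2.0 or 10 µM/L and incubated 24 h. MTT was added for 4 h and absorbance read at 490 nm to give survival.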

[4] = tested on: Candida albicans; assay: Antifungal activity against fluconazole-resistant Candida albicans 904 assessed as reduction in fungal growth incubated for 24 hrs by serial dilution method; format: functional; conditions: Candida albicans, 904, 24 h; outline: as §1
[5] = Cytotoxicity against human A549 cells assessed as cell survival at 2 uM/l incubated for 24 hrs by MTT assay relative to control; format: cell-based; conditions: read-out: Activity; outline: as §3
[6] = tested on: Candida albicans; assay: Antifungal activity against Candida albicans SC5314 assessed as reduction in fungal growth incubated for 24 hrs by serial dilution method; format: functional; conditions: SC5314, 24 h; outline: as §2
[7] = tested on: Candida tropicalis; assay: Antifungal activity against Candida tropicalis GIM 2.183 assessed as reduction in fungal growth incubated for 24 hrs by serial dilution method; format: functional; conditions: GIM 2.183, 24 h; outline: as §2
[8] = Cytotoxicity against human A549 cells assessed as cell survival at 0.08 uM/l incubated for 24 hrs by MTT assay relative to control; format: cell-based; conditions: read-out: Activity; outline: as §3
[9] = Cytotoxicity against human A549 cells assessed as cell survival at 0.4 uM/l incubated for 24 hrs by MTT assay relative to control; format: cell-based; conditions: read-out: Activity; outline: as §3
[10] = tested on: Nakaseomyces glabratus; assay: Antifungal activity against Candida glabrata assessed as reduction in fungal growth incubated for 24 hrs by serial dilution method; format: functional; outline: as §2
[11] = tested on: Candida albicans; assay: Antifungal activity against fluconazole-resistant Candida albicans 901 assessed as reduction in fungal growth incubated for 24 hrs by serial dilution method; format: functional; conditions: Candida albicans, 901, 24 h; outline: as §1
[12] = tested on: Candida albicans; assay: Antifungal activity against fluconazole-resistant Candida albicans 632 assessed as reduction in fungal growth incubated for 24 hrs by serial dilution method; format: functional; conditions: Candida albicans, 632, 24 h; outline: as §1
[13] = tested on: Candida albicans; assay: Antifungal activity against fluconazole-resistant Candida albicans CaR assessed as reduction in fungal growth incubated for 24 hrs by serial dilution method; format: functional; outline: as §1
[14] = tested on: Candida parapsilosis; assay: Antifungal activity against Candida parapsilosis GIM 2.190 assessed as reduction in fungal growth incubated for 24 hrs by serial dilution method; format: functional; conditions: Lodderomyces parapsilosis, GIM 2.190, 24 h; outline: as §2
[15] = molecular target: T1, Lanosterol 14-alpha demethylase (Candida albicans (strain SC5314 / ATCC MYA-2876) (Yeast), UniProt P10613); assay: Inhibition of Candida albicans CYP51 assessed as increase in sterol level at 0.015 ug/ml incubated for 18 hrs by GC/MS analysis relative to control; design: scale not given: the % may be the effect or the level left
T1 sequence (P10613 whole entry): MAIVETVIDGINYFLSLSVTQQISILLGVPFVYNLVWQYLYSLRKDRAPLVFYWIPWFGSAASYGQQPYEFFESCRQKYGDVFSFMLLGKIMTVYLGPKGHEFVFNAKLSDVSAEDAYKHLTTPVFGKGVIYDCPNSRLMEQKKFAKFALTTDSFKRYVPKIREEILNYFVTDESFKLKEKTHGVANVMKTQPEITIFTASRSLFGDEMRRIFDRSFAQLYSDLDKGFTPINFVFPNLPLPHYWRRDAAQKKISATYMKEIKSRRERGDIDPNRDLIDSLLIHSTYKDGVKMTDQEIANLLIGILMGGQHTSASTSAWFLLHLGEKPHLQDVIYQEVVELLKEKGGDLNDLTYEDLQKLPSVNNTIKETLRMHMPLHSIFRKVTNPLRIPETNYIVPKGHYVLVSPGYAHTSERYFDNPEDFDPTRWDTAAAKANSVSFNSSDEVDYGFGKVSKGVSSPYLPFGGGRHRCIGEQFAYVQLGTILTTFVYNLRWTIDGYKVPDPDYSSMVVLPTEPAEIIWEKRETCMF
Outline: (§4)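 C. albicans SC5314 was grown in RPMI 1640 with 0.015 µg/mL compound, or fluconazole 0.25 µg/mL, about 18 h at 30 °C with shaking at 200 rpm. Cells were pelleted and washed with PBS, then saponified 60 min at 80 °C in ethanol/pyrogallol/60% KOH. Nonsaponifiable sterols were extracted three times with heptane and analysed by GC-MS.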

[16] = molecular target: T1, Lanosterol 14-alpha demethylase; assay: Inhibition of Candida albicans CYP51 assessed as increase in eburicol level at 0.015 ug/ml incubated for 18 hrs by GC/MS analysis relative to control; design: scale not given: the % may be the effect or the level left; outline: as §4
[17] = molecular target: T1, Lanosterol 14-alpha demethylase; assay: Inhibition of Candida albicans CYP51 assessed as ergosterol level at 0.015 ug/ml incubated for 18 hrs by GC/MS analysis (reference value: 100%); design: scale not given: the % may be the effect or the level left; outline: as §4
[18] = molecular target: T1, Lanosterol 14-alpha demethylase; assay: Inhibition of Candida albicans CYP51 assessed as increase in lanosterol level at 0.015 ug/ml incubated for 18 hrs by GC/MS analysis relative to control; design: scale not given: the % may be the effect or the level left; outline: as §4
[19] = molecular target: T1, Lanosterol 14-alpha demethylase; assay: Inhibition of Candida albicans CYP51 assessed as increase in 14alpha-methyl ergosta-8,24(28)-dien-3beta,6alpha-diol level at 0.015 ug/ml incubated for 18 hrs by GC/MS analysis relative to control; design: scale not given: the % may be the effect or the level left; outline: as §4
[20] = molecular target: T1, Lanosterol 14-alpha demethylase; assay: Inhibition of Candida albicans CYP51 assessed as increase in eburicol level at 0.25 ug/ml incubated for 18 hrs by GC/MS analysis relative to control; design: scale not given: the % may be the effect or the level left
Outline: (§5)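 Candida albicans SC5314 grown in RPMI 1640 with agitation (200 rpm) for ~18 h at 30 °C, with 0.25 µg/mL fluconazole as a comparator alongside the test compound. Cells were pelleted (3000g, 10 min), PBS-washed thrice, and saponified 60 min at 80 °C in ethanol, ethanolic pyrogallol and 60% KOH. Nonsaponifiable sterols were extracted thrice with heptane and profiled by GC-MS.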

[21] = molecular target: T1, Lanosterol 14-alpha demethylase; assay: Inhibition of Candida albicans CYP51 assessed as ergosterol level at 0.25 ug/ml incubated for 18 hrs by GC/MS analysis (reference value: 100%); design: scale not given: the % may be the effect or the level left; outline: as §5
[22] = molecular target: T1, Lanosterol 14-alpha demethylase; assay: Inhibition of Candida albicans CYP51 assessed as increase in 14alpha-methyl ergosta-8,24(28)-dien-3beta,6alpha-diol level at 0.25 ug/ml incubated for 18 hrs by GC/MS analysis relative to control; design: scale not given: the % may be the effect or the level left; outline: as §5
[23] = molecular target: T1, Lanosterol 14-alpha demethylase; assay: Inhibition of Candida albicans CYP51 assessed as increase in sterol level at 0.25 ug/ml incubated for 18 hrs by GC/MS analysis relative to control; design: scale not given: the % may be the effect or the level left; outline: as §5
[24] = molecular target: T1, Lanosterol 14-alpha demethylase; assay: Inhibition of Candida albicans CYP51 assessed as increase in lanosterol level at 0.25 ug/ml incubated for 18 hrs by GC/MS analysis relative to control; design: scale not given: the % may be the effect or the level left; outline: as §5

Row | SMILES | MIC [1] | MIC [2] | viability at 24 h, 10 µM [3] | MIC [4] | viability at 24 h, 2 µM [5] | MIC [6] | MIC [7] | viability at 24 h, 0.08 µM [8] | viability at 24 h, 0.4 µM [9] | MIC [10] | MIC [11] | MIC [12] | MIC [13] | MIC [14] | further results
1 | O=C(NC(Cn1ccnc1)C(=O)c1ccc(F)cc1)c1ccc(-c2ccccc2)cc1F (stereo not given) | 2 µg/mL (≈ 4.64 µM) | 0.25 µg/mL (≈ 0.579 µM) | 86.8% | 8 µg/mL (≈ 18.5 µM) | 100% | 0.06 µg/mL (≈ 0.139 µM) | 0.125 µg/mL (≈ 0.29 µM) | 100% | 100% | 0.125 µg/mL (≈ 0.29 µM) | > 64 µg/mL | > 64 µg/mL | 2 µg/mL (≈ 4.64 µM) | 0.125 µg/mL (≈ 0.29 µM) | –
2 | O=C(NC(Cn1ccnc1)C(=O)c1ccccc1)c1ccc(-c2ccccc2)cc1 (stereo not given) | > 64 µg/mL | 0.125 µg/mL (≈ 0.316 µM) | – | 1 µg/mL (≈ 2.53 µM) | – | 0.06 µg/mL (≈ 0.152 µM) | 0.06 µg/mL (≈ 0.152 µM) | – | – | 0.25 µg/mL (≈ 0.632 µM) | 0.5 µg/mL (≈ 1.26 µM) | 2 µg/mL (≈ 5.06 µM) | > 64 µg/mL | 0.125 µg/mL (≈ 0.316 µM) | –
3 | Cc1ccc(C(=O)C(Cn2ccnc2)NC(=O)c2ccc(-c3ccccc3)c(F)c2)cc1 (stereo not given) | 2 µg/mL (≈ 4.68 µM) | 0.06 µg/mL (≈ 0.14 µM) | 92.5% | 16 µg/mL (≈ 37.4 µM) | 97% | 0.03 µg/mL (≈ 0.0702 µM) | 0.03 µg/mL (≈ 0.0702 µM) | 100% | 100% | 0.125 µg/mL (≈ 0.292 µM) | 16 µg/mL (≈ 37.4 µM) | 16 µg/mL (≈ 37.4 µM) | 1 µg/mL (≈ 2.34 µM) | 0.125 µg/mL (≈ 0.292 µM) | Activity [15]: 3.04 to 5.85%; Activity [16]: 9.56%; Activity [17]: 41.99%; Activity [18]: 23.17%; Activity [19]: 13.26%
4 | O=C(NC(Cn1ccnc1)C(=O)c1cccc(Cl)c1)c1ccc(-c2ccccc2)cc1 (stereo not given) | > 64 µg/mL | 0.06 µg/mL (≈ 0.14 µM) | 96.3% | 4 µg/mL (≈ 9.3 µM) | 97.2% | 0.03 µg/mL (≈ 0.0698 µM) | 0.03 µg/mL (≈ 0.0698 µM) | 100% | 97.4% | 0.125 µg/mL (≈ 0.291 µM) | 1 µg/mL (≈ 2.33 µM) | 4 µg/mL (≈ 9.3 µM) | > 64 µg/mL | 0.125 µg/mL (≈ 0.291 µM) | –
5 | O=C(NC(Cn1ccnc1)C(=O)c1ccccc1F)c1ccc(-c2ccccc2)cc1 (stereo not given) | 8 µg/mL (≈ 19.3 µM) | 0.125 µg/mL (≈ 0.302 µM) | 100% | < 0.125 µg/mL | 100% | 0.125 µg/mL (≈ 0.302 µM) | 1 µg/mL (≈ 2.42 µM) | 100% | 100% | 2 µg/mL (≈ 4.84 µM) | 0.25 µg/mL (≈ 0.605 µM) | 0.5 µg/mL (≈ 1.21 µM) | 1 µg/mL (≈ 2.42 µM) | 0.125 µg/mL (≈ 0.302 µM) | –
6 | OC(Cn1cncn1)(Cn1cncn1)c1ccc(F)cc1F [FLUCONAZOLE] | > 64 µg/mL | 2 µg/mL (≈ 6.53 µM) | 95.3% | > 64 µg/mL | 95.7% | 0.5 µg/mL (≈ 1.63 µM) | 0.5 µg/mL (≈ 1.63 µM) | 100% | 99.1% | 4 µg/mL (≈ 13.1 µM) | > 64 µg/mL | > 64 µg/mL | > 64 µg/mL | 2 µg/mL (≈ 6.53 µM) | Activity [20]: 4.27%; Activity [21]: 63%; Activity [22]: 5.15%; Activity [23]: 1.54 to 5.07%; Activity [24]: 16.74%
7 | CCC(C)n1ncn(-c2ccc(N3CCN(c4ccc(OCC5COC(Cn6cncn6)(c6ccc(Cl)cc6Cl)O5)cc4)CC3)cc2)c1=O (stereo not given) [ITRACONAZOLE] | 0.25 µg/mL (≈ 0.354 µM) | 0.03 µg/mL (≈ 0.0425 µM) | – | > 64 µg/mL | – | 0.03 µg/mL (≈ 0.0425 µM) | 0.03 µg/mL (≈ 0.0425 µM) | – | – | 0.125 µg/mL (≈ 0.177 µM) | > 64 µg/mL | > 64 µg/mL | 0.25 µg/mL (≈ 0.354 µM) | 0.125 µg/mL (≈ 0.177 µM) | –
